According to ChEMBL document CHEMBL4190262, “Tuning of β-glucosidase and α-galactosidase inhibition by generation and in situ screening of a library of pyrrolidine-triazole hybrid molecules” (Eur J Med Chem, 2017):
The source made the active and inactive calls. The rule behind the calls is not given here.

How the values were obtained:
[1] = molecular target: T1, Alpha-mannosidase (Canavalia ensiformis) (UniProt C0HJB3); test: Inhibition of jack bean alpha-mannosidase at 1 mM using p-nitrophenyl glycopyranoside preincubated for 5 mins followed by substrate addition measured after 20 mins by visible absorption spectroscopic method relative to control
T1 sequence (whole entry): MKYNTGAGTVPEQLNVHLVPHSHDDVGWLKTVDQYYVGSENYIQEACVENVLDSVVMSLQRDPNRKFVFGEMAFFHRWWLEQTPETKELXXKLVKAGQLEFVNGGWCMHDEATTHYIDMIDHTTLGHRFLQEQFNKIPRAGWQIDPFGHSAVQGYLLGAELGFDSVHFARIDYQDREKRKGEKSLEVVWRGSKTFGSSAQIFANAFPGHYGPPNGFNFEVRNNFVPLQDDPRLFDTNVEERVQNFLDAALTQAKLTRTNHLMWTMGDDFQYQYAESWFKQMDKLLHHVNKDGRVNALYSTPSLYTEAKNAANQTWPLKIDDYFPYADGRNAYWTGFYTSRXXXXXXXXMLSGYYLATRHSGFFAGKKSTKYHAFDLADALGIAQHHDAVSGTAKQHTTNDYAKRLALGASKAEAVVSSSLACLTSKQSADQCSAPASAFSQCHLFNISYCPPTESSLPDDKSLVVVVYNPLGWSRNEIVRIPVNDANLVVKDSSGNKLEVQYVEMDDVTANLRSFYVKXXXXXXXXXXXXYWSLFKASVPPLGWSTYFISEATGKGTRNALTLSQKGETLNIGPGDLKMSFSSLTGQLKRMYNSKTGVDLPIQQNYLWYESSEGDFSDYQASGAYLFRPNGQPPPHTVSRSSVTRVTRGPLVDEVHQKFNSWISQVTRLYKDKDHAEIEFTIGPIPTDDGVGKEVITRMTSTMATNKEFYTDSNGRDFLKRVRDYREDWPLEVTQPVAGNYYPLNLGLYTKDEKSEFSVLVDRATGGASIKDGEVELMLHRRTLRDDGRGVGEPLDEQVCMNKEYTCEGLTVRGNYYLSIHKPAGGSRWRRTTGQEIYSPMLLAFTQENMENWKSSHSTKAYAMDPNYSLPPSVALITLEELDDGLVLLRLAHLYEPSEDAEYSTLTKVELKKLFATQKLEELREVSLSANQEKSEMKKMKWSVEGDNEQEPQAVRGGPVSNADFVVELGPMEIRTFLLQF
Outline: (§1)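 Test compound at 1 mM in well. Mix: 0.01–0.5 units/mL enzyme plus 10 mM p-nitrophenyl glycopyranoside (aqueous solution), buffered to the enzyme's optimal pH. Enzyme and inhibitor preincubated 5 min at rt. Substrate then added and incubated 20 min at 37 °C. Stopped with sodium borate (pH 9.8). p-Nitrophenolate read at 405 nm. Duplicates averaged.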

Prunus dulcis = test: Inhibition of almond beta-glucosidase at 10 uM using p-nitrophenyl glycopyranoside preincubated for 5 mins followed by substrate addition measured after 20 mins by visible absorption spectroscopic method relative to control
Outline: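 Crude click-reaction products screened in situ. Azide (final 15 mM) was reacted with each alkyne using sodium ascorbate/CuSO4 in tBuOH–H2O for 24 h at rt, then diluted with water. Tested at 10 μM per well, assuming quantitative conversion, against almond β-glucosidase at pH 5, 37 °C. p-Nitrophenyl glycoside read-out at 405 nm.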

Bos taurus = organism: Bos taurus; test: Inhibition of bovine liver beta-glucosidase at 1 mM using p-nitrophenyl glycopyranoside preincubated for 5 mins followed by substrate addition measured after 20 mins by visible absorption spectroscopic method relative to control; outline: as §1
[2] = molecular target: Beta-galactosidase (Escherichia coli) (UniProt Q8VNN2); test: Inhibition of Escherichia coli beta-galactosidase at 1 mM using p-nitrophenyl glycopyranoside preincubated for 5 mins followed by substrate addition measured after 20 mins by visible absorption spectroscopic method relative to control; outline: as §1
Aspergillus niger = test: Inhibition of Aspergillus niger amyloglucosidase at 1 mM using p-nitrophenyl glycopyranoside preincubated for 5 mins followed by substrate addition measured after 20 mins by visible absorption spectroscopic method relative to control; outline: as §1
[3] = Inhibition of almond beta-glucosidase using p-nitrophenyl glycopyranoside preincubated for 5 mins followed by substrate addition measured after 20 mins by visible absorption spectroscopic method; set-up: species or system Prunus dulcis
Outline: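 IC50 determined only for compounds giving ≥80% inhibition at 1 mM, read from plots of % inhibition versus inhibitor concentration. p-Nitrophenyl glycopyranoside substrate (10 mM solution) at the enzyme's optimal pH, with 0.01–0.5 units/mL enzyme. 5 min rt preincubation with enzyme, then 20 min at 37 °C. Borate stop (pH 9.8), absorbance at 405 nm. Duplicates averaged.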

[4] = molecular target: T2, Beta-galactosidase (Aspergillus oryzae) (UniProt B7VU80); test: Inhibition of Aspergillus oryzae beta-galactosidase at 1 mM using p-nitrophenyl glycopyranoside preincubated for 5 mins followed by substrate addition measured after 20 mins by visible absorption spectroscopic method relative to control; outline: as §1
T2 sequence (whole entry): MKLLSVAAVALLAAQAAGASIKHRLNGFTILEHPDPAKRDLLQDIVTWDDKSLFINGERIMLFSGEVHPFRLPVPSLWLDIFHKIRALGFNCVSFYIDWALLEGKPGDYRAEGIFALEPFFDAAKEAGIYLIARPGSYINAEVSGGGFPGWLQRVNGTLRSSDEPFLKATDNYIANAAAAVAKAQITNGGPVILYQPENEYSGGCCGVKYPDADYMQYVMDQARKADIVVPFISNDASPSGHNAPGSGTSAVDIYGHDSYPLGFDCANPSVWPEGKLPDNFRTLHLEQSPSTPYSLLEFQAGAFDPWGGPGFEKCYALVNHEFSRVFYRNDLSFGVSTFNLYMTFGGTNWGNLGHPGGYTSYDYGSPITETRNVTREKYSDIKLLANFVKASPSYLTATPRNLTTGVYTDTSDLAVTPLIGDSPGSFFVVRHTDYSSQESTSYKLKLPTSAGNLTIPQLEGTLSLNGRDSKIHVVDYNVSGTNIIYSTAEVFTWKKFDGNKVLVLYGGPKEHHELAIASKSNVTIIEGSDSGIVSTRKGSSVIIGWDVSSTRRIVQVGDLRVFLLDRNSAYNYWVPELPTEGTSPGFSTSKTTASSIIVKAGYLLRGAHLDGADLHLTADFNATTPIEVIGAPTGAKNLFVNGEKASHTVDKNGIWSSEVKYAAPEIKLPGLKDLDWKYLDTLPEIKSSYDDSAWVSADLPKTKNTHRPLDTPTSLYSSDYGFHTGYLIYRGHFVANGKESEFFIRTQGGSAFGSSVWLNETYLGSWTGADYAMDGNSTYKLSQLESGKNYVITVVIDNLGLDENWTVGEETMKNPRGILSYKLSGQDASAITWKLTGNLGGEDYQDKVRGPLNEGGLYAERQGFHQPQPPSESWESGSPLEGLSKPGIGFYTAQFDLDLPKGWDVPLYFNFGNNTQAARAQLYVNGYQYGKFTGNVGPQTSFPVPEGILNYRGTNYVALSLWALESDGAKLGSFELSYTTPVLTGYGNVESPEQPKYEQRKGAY

[5] = molecular target: Alpha-galactosidase (Coffea arabica) (UniProt Q42656); test: Inhibition of coffee beans alpha-galactosidase at 1 mM using p-nitrophenyl glycopyranoside preincubated for 5 mins followed by substrate addition measured after 20 mins by visible absorption spectroscopic method relative to control; outline: as §1
Chain of Alpha-galactosidase (Coffea arabica) (Q42656 16-378 limits assumed): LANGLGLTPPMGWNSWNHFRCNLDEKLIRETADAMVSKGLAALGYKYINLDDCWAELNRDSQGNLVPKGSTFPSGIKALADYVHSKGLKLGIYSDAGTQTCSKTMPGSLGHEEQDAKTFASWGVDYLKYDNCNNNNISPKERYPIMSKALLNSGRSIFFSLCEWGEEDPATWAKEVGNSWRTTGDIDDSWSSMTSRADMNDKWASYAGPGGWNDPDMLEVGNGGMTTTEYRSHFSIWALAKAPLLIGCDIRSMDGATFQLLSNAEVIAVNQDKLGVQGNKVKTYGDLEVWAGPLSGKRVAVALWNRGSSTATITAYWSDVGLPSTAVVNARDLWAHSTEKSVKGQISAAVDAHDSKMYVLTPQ

Chain of Beta-galactosidase (Escherichia coli) (Q8VNN2 whole entry, looked up): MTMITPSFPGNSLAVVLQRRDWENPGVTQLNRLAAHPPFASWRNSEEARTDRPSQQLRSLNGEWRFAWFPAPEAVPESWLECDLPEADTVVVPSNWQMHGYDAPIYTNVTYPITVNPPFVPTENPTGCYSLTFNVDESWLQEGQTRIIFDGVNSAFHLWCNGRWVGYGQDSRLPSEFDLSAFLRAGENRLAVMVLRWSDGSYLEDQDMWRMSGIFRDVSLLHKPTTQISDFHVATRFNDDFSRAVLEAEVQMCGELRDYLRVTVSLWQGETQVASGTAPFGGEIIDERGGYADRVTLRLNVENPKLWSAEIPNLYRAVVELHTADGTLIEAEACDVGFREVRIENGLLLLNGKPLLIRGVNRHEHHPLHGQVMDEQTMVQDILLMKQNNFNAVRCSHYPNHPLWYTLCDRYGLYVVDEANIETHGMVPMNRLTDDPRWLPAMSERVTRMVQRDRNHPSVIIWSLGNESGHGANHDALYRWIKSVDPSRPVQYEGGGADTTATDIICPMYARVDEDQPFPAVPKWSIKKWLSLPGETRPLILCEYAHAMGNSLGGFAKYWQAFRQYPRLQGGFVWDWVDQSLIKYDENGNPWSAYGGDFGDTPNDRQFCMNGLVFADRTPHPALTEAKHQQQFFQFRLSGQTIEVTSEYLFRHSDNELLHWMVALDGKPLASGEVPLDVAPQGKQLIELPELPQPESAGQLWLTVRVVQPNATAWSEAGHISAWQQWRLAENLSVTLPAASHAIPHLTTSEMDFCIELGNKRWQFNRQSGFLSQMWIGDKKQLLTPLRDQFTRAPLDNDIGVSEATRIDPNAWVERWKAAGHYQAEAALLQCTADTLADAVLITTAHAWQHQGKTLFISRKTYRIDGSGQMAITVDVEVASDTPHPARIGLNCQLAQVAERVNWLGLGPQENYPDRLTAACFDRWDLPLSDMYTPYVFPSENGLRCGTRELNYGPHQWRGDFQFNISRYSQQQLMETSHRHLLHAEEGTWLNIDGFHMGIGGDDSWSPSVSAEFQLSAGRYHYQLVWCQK

Structure (SMILES)	inhibition [1]	inhibition (Prunus dulcis) [%]	inhibition (Bos taurus) [%]	inhibition [2]	inhibition (Aspergillus niger)	IC50 [3] [µM]	inhibition [4]	inhibition [5] [%]
O[C@@H]1[C@H](O)CN[C@H]1Cn1cc(-c2ccccc2)nn1	inactive	72	< 50	inactive	38%	8	inactive	< 50
O[C@@H]1[C@H](O)CN[C@@H]1Cn1cc(-c2ccccc2)nn1	inactive	–	–	inactive	inactive	–	41%	–
